A short description of test [1]: Displacement of [125I]-angiotensin 2 from angiotensin AT1 receptor in VSMC of Sprague-Dawley rat thoracic aorta after 60 mins by gamma-counting. The format is tissue-based. The essentials: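 VSMCs explant-cultured from SD rat thoracic aorta (collagenase digestion, DMEM + 15% FBS), passages 3-7. Cells incubated with 0.1 nM 125I-angiotensin II plus compound (final 1e-6 to 1e-12 M), 60 min, 37°C. Nonspecific binding defined with 1 µM AII. Cells washed with PBS, lysed in 0.1 M NaOH, gamma-counted. IC50 from regression of displacement curves; Ki = IC50/(1+[L]/Kd).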

Test [2] has as its system Rattus norvegicus. Briefly: Antihypertensive activity in renal hypersensitive Sprague-Dawley rat model assessed as reduction of blood pressure at 5 to 10 mg/kg, po measured for 1 to 24 hrs. Type of test: functional, organism-based. The essentials: (§1)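 Renal hypertension induced in Sprague-Dawley rats (250-350 g) by complete ligation of the left renal artery under sodium pentobarbital (40 mg/kg); rats with SBP above 160 mmHg used. Groups of 10. Compound suspended in 0.5% sodium carboxymethyl cellulose and given orally at 5 and 10 mg/kg; vehicle control and losartan 10 mg/kg. Mean blood pressure measured under pentobarbital (40 mg/kg, i.p.) anesthesia.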

Test [3] deals with Rattus norvegicus. Briefly: Antihypertensive activity in spontaneous hypersensitive […] rat model assessed as reduction of blood pressure at <5 to 10 mg/kg, po measured for 1 to 24 hrs. The format is functional, organism-based. More on the design: dose 10 mg/kg. An outline of the steps: (§2)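 Spontaneously hypertensive rats (250-300 g), randomized into groups of 10. Compound suspended in 0.5% sodium carboxymethyl cellulose, oral dosing at 5 and 10 mg/kg; vehicle-only negative control and losartan 10 mg/kg positive control. Mean blood pressure recorded under sodium pentobarbital anesthesia (40 mg/kg, i.p.). Significance versus control at p < 0.05 or 0.01.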

Test [4] deals with Rattus norvegicus. Briefly: Antihypertensive activity in spontaneous hypersensitive […] rat model assessed as duration of reduction of blood pressure at 5 to 10 mg/kg, po. The format is functional. As to conditions: dose mg/kg 5-10. An outline of the steps: as §2
Test [5] relates to Rattus norvegicus. Briefly: Antihypertensive activity in spontaneous hypersensitive […] rat model assessed as reduction of blood pressure at 10 mg/kg, po measured after 4 to 5 hrs. Type of test: functional. An outline of the steps:
as §2

Test [6] relates to Rattus norvegicus. Briefly: Antihypertensive activity in spontaneous hypersensitive […] rat model assessed as reduction of blood pressure at 5 mg/kg, po measured after 4 to 5 hrs. Type of test: functional. The essentials: as §2
The test system of test [7] is Rattus norvegicus. Briefly: Antihypertensive activity in spontaneous hypersensitive […] rat model assessed as reduction of blood pressure at 10 mg/kg, po measured for 1 to 24 hrs. The format is functional. An outline of the steps:
as §2

In test [8] the test system is Rattus norvegicus. Briefly: Antihypertensive activity in renal hypersensitive Sprague-Dawley rat model assessed as reduction of blood pressure at 10 mg/kg, po measured for 1 to 24 hrs. More on the design: dose 10 mg/kg. The format is functional, organism-based. An outline of the steps: as §1

Calls of active or inactive are those of the source. No cut-off for these calls is given here.

In test [1], `CCCc1nc2cc([N+](=O)[O-])ccc2n1Cc1cccc2c1ccn2-c1ccccc1C(=O)O` yielded a concentration for half-maximal inhibition (IC50) of 5.43 nM and a Ki of 4.23 nM. The result in test [2] was inactive. The outcome in test [3] was inactive.
With `CCCCc1nc2cc([N+](=O)[O-])ccc2n1Cc1cccc2c1ccn2-c1ccccc1C(=O)O`, the Time in test [4] was 24 h. In test [1], the IC50 was found to be 1.03 nM. Besides, the Ki in test [1] was 0.97 nM. In addition, the Activity in test [5] is 41 mmHg; in test [6] it was 30 mmHg. In addition, the result in test [2] was Active.
Regarding `CCc1nc2cc([N+](=O)[O-])ccc2n1Cc1cccc2c1ccn2-c1ccccc1C(=O)O`, in test [1], the IC50 is 4.12 nM and the inhibition constant Ki was determined as 3.04 nM. Besides, the Activity in test [7] turned out to be 30 mmHg. For the same compound, in test [8], the outcome was Active.
The like results for `CCCCc1nc2cc([N+](=O)[O-])ccc2n1Cc1ccc2c(ccn2-c2ccccc2C(=O)O)c1` were, in that order, 5.11 nM, 4.89 nM, 32 mmHg and “Active”.
In test [1], `CCCCc1nc(Cl)c(CO)n1Cc1ccc(-c2ccccc2-c2nnn[nH]2)cc1` [LOSARTAN] gave an IC50 of 3.54 nM and a Ki of 2.53 nM. For the same compound, the Activity in test [7] was 31 mmHg. Besides, in test [8], the outcome was Active.
On the same counts, the results for `CCCc1nc2cc([N+](=O)[O-])ccc2n1Cc1ccc2c(ccn2-c2ccccc2C(=O)O)c1` are 3.32 nM, 2.22 nM, 28 mmHg and “Active”.
In test [1], `CCCCCc1nc2cc([N+](=O)[O-])ccc2n1Cc1cccc2c1ccn2-c1ccccc1C(=O)O` returned an IC50 of 15.7 nM and a Ki of 13.4 nM. Also, the result in test [2] was inactive. The outcome in test [3] was inactive.

(Values after ChEMBL document CHEMBL3232799, “Design, synthesis and biological evaluation of new 5-nitro benzimidazole derivatives as AT1 antagonists with anti-hypertension activities” (Bioorg Med Chem, 2014).)
